This note sets out measurements from the RNAGym collection of RNA variant scans (doi:10.1126/science.aae0568).

Variants at the floor of the assay were thinned out.

The labels stand for the following.
B1: tRNA (parent)
chain: GUUCCGUUGGCGUAAUGGUAACGCGUCUCCCUCCUAAGGAGAAGACUGCGGGUUCGAGUCCCGUACGGAACG

Variants of B1 are the subject of this series. The series is described as follows: yeast fitness relative to wild type (ratio to wild type); higher = fitter; tRNA-Arg(CCU), competitive growth, 37 C, YPD. An outline of the steps:
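Genotype frequency changes were the basis for Darwinian fitness relative to wild type. The frequencies came from 100-nucleotide paired-end sequencing of gene amplicons from the start population and each end population of pooled yeast strains with tRNA-Arg(CCU) gene variants at the native locus. Competition ran in YPD at 37°C for 24 hours in six replicates, genotypes needed ≥ 100 starting reads, and estimates < 0.5 were set to 0.5.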
For the variant GUUGCGUUGGCGUAGUGGUAACGCGGCUCCCUCCUAAGGAGAAGACUGCGGGUUCGAGUCCCGUACGGAACG, the yeast fitness was no more than 0.5.
As for GUUGCGUUGGCGUGAUGGUAACGCGUCUCCAUCCUAAGGAGAAGACUGCGGGUUCGAGUCCCGUACGGAACG, the yeast fitness was found to be 0.528.
With GUUACGUUGGCGUAAUGGUAACGCGACUCCCUCCUAAGGAGAAGACUGCGGGUUCGAGUCCCGUACGGAACG, the yeast fitness is 0.683.
Next, GUUACGUCGGCGUAAUGGUAACGCGUCUCCCUCCUAAGGAGAAGACUGCGCGUUCGAGUCCCGUACGGAACG: no more than 0.5; GUUACGUUGGCGUAAAGGUAACGCGUCUCCCUCCUAAGGAGACGAUUGCGGGUUCGAGUCCCGUACGGAACG: no more than 0.5; GUUACGAGGGCGUAAUGGUAACGCGUCUCCCUCCUAAGGAGAAGCCUGCGGGUUCGAGUCCCGUGGGGAACG: no more than 0.5.
Under GUUGCGUUGGCGUGAUGGUAACGCGUCUCCCUCCUAAGGAGAAGACUGCGGGUUCGAGUCCCGCACGGAACG stands no more than 0.5.
GUUACGUAGGCCUAAUGGCAACGCGUCUCUCUCCUAAGGAGAAGACUGCGGGUUCGAGUCCCGUACGGAACG: the yeast fitness is no more than 0.5.
In the case of GUUGCGUUGGCGUUAUGGUAACGCGUCUCCCUCCUAUGGAGAAGACUGCGGGCUCGAGUCCCGUACGGUACG, the yeast fitness was no more than 0.5.
Turning to GUUACGUUGGCGUAAUGGUAACGCGUCUCCCUCCUAAGGAGAAGACUGCGGGUUCGAGUCCCCUACGGAACG, the yeast fitness worked out at 0.748.
Next, GUUACGUUGGCGUAAUGGUAACGCGUCUCCCUCCUAAGGAGAAGACUGCGCGUUCGAGUCCCGUACGGAACG: 0.547; GUUACGUUGGCGGAAUGGUAACGUGUCUCCCUCCUAAGGAGGAGACUGCGGAUUCGAGUCCCGUACGGAACG: 0.601.
As to GUUACGUUGGCGUAACAGUAACGCGUCUCCCCCCUAAGGAGAAGACUGCGGGUUCGAGUCCCGUACGGAACG, the yeast fitness is no more than 0.5.
GUUACGUUGGCGUAAUGGCAACGCGUCUCCCUCCCAAGGAGAAGACUACGGGUUCGAGUCCCGUACGGAACG: the yeast fitness is no more than 0.5.
As to GUUACGUUGGCGUAAAGGUAACGCGUCUCCCUCCUAGGGAGAAGACUGCGGGUUCGAGUCCCGUACGGUACG, the yeast fitness is no more than 0.5.
For GUUACGUUGGCGUAAUGGUAACGCGUCUCCCUCCUAAGGAGAACACUGCGAGUUCGACACCCGUACGGAACG, the yeast fitness was no more than 0.5.
In the case of GUUACGUUGGCGUAAUGGUAACGCGUCACCGUCCAAAGGAGAAGACAGCGGGUACGAGUCCCGUACGGAACG, the yeast fitness is no more than 0.5.
Next, GUUGCGUUGGCGUUAUGGUGCCGCGUCUCCCUCCUAAGGAGAAGACUGCGGGUUCGAGUCCCGUACGGAACG: 0.55.
In the case of GUUACGUUGGCGUAAUGGUAACGCGUCUCCCUCCCAAGGAGAAGACUCCGGGUUUAAGUCCCGUACGGAACG, the yeast fitness is 0.51.
With GUUACGUUGGCGUAAUGGUAACGCGUCGCCCUCCUAAGGAGAAGACUGCGGGUUCGAGUCCCGUACGGAACG, the yeast fitness is 0.681.
With GUUGCGUUGGCGUAUUGGUAGCGCGUCUCCCUCCUAAGGAGAAGACUACCGGUUCGAGUCCCGUACGGAACG, the yeast fitness is no more than 0.5.
Regarding GUUACGUUGGCGUAAGGGUAACGCGUCUCACUCCUAAGGAGAAGACUGCGGGUUCGAGUCCCGUACGGAACG, the yeast fitness stood at 0.62.
As for GUUACGUUGGCGUAAUGGAAACGCGUCUCCCUCCUAAGGUGAAGACUCCGGGUUCGAGUCCCGUACGGAACG, the yeast fitness is no more than 0.5.
For GUUACGUUGGCGAAAUGGUAACGCGUCUCCCUCCUAAGGAGAAGACUGCGGGUUCGACUCCCGUACGGUACG, the yeast fitness is 0.655.
Under GUUACGUUGGCGUAAUGGGAACGCGUCUCGCUCCUAAGGAGAAGACUGCGGGUUCGAGUCCCGUACGGAACG stands no more than 0.5; under GUUACGUUGGCGUAAUGGGAACGCGUCUCCCUCCUAAGGAGAAGACUGCGGGUUCGAGUCCCGUACGGACCG, 0.854; under GUUACGAAGGCGUAAUGGUAACGCGUCUCCCUCCCAAGGAGAAGACUGCGGGUUCGAGUACCGUACGGAACG, no more than 0.5.
Regarding GUUACGUUGGCGUAAUGGGAACGCGUCUCCCUCCCAAGGAGAAGACUGCGGGCUCGAGUCCCGUACGGAACG, the yeast fitness is no more than 0.5.
On to GUUGCGUUGGCGUCAUGGUAACGCGUCUCCCUCCUAAGGAGAAGACUGCCGGUUCCAGUCCCGUACGGAACG, for which the yeast fitness was no more than 0.5.
For the variant GUUACGUUGGCGUAAUGGUAACGCGCGUCCCUGCUAUGGAAAAGACUGCGGGUUCGGGUCCGGUACGGAACG, the yeast fitness is no more than 0.5.
GUUACGUUGGCGUAAUGGUAACGCGACUCCCUCCUAAGGAGAAGUCUGCGGGUUCGAGUCCCGUACGGAACG: the yeast fitness came to 0.656.
For the variant GUUACGUUGGCGUAAUGGUAACGCGACUCCCUCCUCAGGAGAAGACUGGGGGUUCGAGUCCCGUACGGAACG, the yeast fitness was determined as 0.583.
As for GUUGCGUUGGCGUGAUGGUAACGCGUCUCGCUCCUAAGGAGAAGACUGCGGGUUCGAGUCCCCUACGGAACG, the yeast fitness is no more than 0.5.
On to GUUACGCUGGCGUAAUGGUAACGCGUCUCCCUCCUAAGGAAAAGACUGAGGGUCCGAGUCCCGUACGGAACG, for which the yeast fitness is no more than 0.5.
Under GUUACGUGGGCGUAAUGGUAACGCGUCUCCCUCCUAAGGAGAAGACUGCGGGUUCGAGUCCCGUACGGUACG stands no more than 0.5; under GUUACGUUGGCGUAAUGGUAACGCGUCUCCCUCCUAAGGAGAAGACUGCGCGUUCGAGUCCCGUAUGGAACG, no more than 0.5; under GUUACGUUGGCGUAAUGGUAACGCGUCUCCCUCCUAAGGAGAAGACUGCGGGUUCAAGUCCUGUACGGAACG, 0.626.
